≈ marks a conversion by molar mass, not a printed value.
How the values were obtained:
[1] = Cytotoxicity against human CaSki cells after 48 hrs by SRB assay; type: functional, cell-based; conditions: Ca-Ski
Procedure, shortened: (§1)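 Cell lines (HeLa, CaSki, SK-OV-3, MDCK) were obtained from ATCC. The colorimetric end point used the protein-binding dye sulforhodamine B.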

[2] = Antioxidant activity assessed as ABTS radical scavenging activity after 10 mins by UV-Visible spectrophotometric analysis; type: physicochemical
Procedure, shortened: (§2)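 Radical scavenging by DPPH (Brand–Williams method) and by ABTS radical-cation decolorization via single electron transfer. Ascorbic acid served as the reference. IC50 is the concentration that inhibits 50% of the radicals. Results are the average of triplicate analyses.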

SK-OV-3 = test: Cytotoxicity against human SKOV3 cells after 48 hrs by SRB assay; type: functional, cell-based; conditions: SK-OV-3, 48 h; procedure, shortened: as §1
HeLa [3] = test: Cytotoxicity against human HeLa cells after 48 hrs by SRB assay; type: functional, cell-based; procedure, shortened: as §1
[4] = Antioxidant activity assessed as DPPH radical scavenging activity after 25 mins by UV-Visible spectrophotometric analysis; type: physicochemical; procedure, shortened: as §2
MDCK = test: Cytotoxicity against MDCK cells after 48 hrs by SRB assay; type: cell-based; conditions: Canis lupus familiaris; procedure, shortened: as §1
HeLa [5] = test: Cytotoxicity against human HeLa cells; type: functional, cell-based

SMILES	IC50 [2] [µg/mL]	IC50 [4] [µg/mL]	IC50 [1] [µg/mL]	IC50 (SK-OV-3) [µg/mL]	IC50 (HeLa [3]) [µg/mL]	CC50 (MDCK) [µg/mL]	IC50 (HeLa [5]) [µg/mL]
O=c1cc(-c2ccccc2)oc2cc(OCCCCNc3nc4ccccc4s3)cc(O)c12	8.567 (≈ 18.7 µM)	26.45 (≈ 57.7 µM)	14.6 (≈ 31.9 µM)	48.5 (≈ 106 µM)	4.75 (≈ 10.4 µM)	348 (≈ 758 µM)	–
COc1ccc2nc(NCCCCOc3cc(O)c4c(=O)cc(-c5ccccc5)oc4c3)sc2c1	7.356 (≈ 15.1 µM)	23.87 (≈ 48.9 µM)	16.1 (≈ 33 µM)	38.1 (≈ 78.1 µM)	6.15 (≈ 12.6 µM)	285 (≈ 583 µM)	–
CCOc1ccc2nc(NCCCCOc3cc(O)c4c(=O)cc(-c5ccccc5)oc4c3)sc2c1	8.853 (≈ 17.6 µM)	24.41 (≈ 48.6 µM)	15.1 (≈ 29.9 µM)	35.3 (≈ 70.3 µM)	5.25 (≈ 10.4 µM)	306 (≈ 610 µM)	–
O=c1cc(-c2ccccc2)oc2cc(OCCCCNc3nc4c(F)cc(F)cc4s3)cc(O)c12	5.764 (≈ 11.7 µM)	15.12 (≈ 30.6 µM)	10.8 (≈ 21.9 µM)	36.8 (≈ 74.5 µM)	5.56 (≈ 11.2 µM)	307 (≈ 621 µM)	–
O=c1cc(-c2ccccc2)oc2cc(OCCCCNc3nc4ccc(C(F)(F)F)cc4s3)cc(O)c12	4.953 (≈ 9.41 µM)	16.27 (≈ 30.9 µM)	11.2 (≈ 21.3 µM)	37.2 (≈ 70.6 µM)	7.84 (≈ 14.9 µM)	278 (≈ 529 µM)	–
O=c1cc(-c2ccccc2)oc2cc(OCCCCNNc3nc4ccccc4s3)cc(O)c12	8.734 (≈ 18.4 µM)	24.34 (≈ 51.4 µM)	14.6 (≈ 30.9 µM)	51.7 (≈ 109 µM)	4.64 (≈ 9.79 µM)	316 (≈ 668 µM)	–
O=C1O[C@H]([C@@H](O)CO)C(O)=C1O [ASCORBIC ACID]	5.0925 (≈ 28.9 µM)	12.72 (≈ 72.2 µM)	–	–	–	–	–
O=c1cc(-c2ccccc2)oc2cc(O)cc(O)c12 [CHRYSIN]	–	–	–	–	–	–	10.9 (≈ 43 µM)

Continued, in another order:

IC50 [2] [µg/mL]	IC50 [4] [µg/mL]	SMILES	IC50 [1] [µg/mL]	IC50 (SK-OV-3) [µg/mL]	IC50 (HeLa [3]) [µg/mL]	CC50 (MDCK) [µg/mL]	IC50 (HeLa [5]) [µg/mL]
8.785 (≈ 18.6 µM)	28.13 (≈ 59.5 µM)	Cc1ccc2nc(NCCCCOc3cc(O)c4c(=O)cc(-c5ccccc5)oc4c3)sc2c1	15.5 (≈ 32.9 µM)	48.4 (≈ 102 µM)	6.56 (≈ 13.9 µM)	294 (≈ 621 µM)	–
8.135 (≈ 16.2 µM)	30.25 (≈ 60.1 µM)	O=c1cc(-c2ccccc2)oc2cc(OCCCCNc3nc4ccc([N+](=O)[O-])cc4s3)cc(O)c12	13.2 (≈ 26.3 µM)	41.4 (≈ 82.3 µM)	6.44 (≈ 12.8 µM)	310 (≈ 615 µM)	–
6.543 (≈ 13.5 µM)	15.56 (≈ 32.2 µM)	N#Cc1ccc2nc(NCCCCOc3cc(O)c4c(=O)cc(-c5ccccc5)oc4c3)sc2c1	18.8 (≈ 39 µM)	43.7 (≈ 90.4 µM)	8.53 (≈ 17.6 µM)	312 (≈ 646 µM)	–
4.156 (≈ 8.43 µM)	13.16 (≈ 26.7 µM)	O=c1cc(-c2ccccc2)oc2cc(OCCCCNc3nc4ccc(Cl)cc4s3)cc(O)c12	12.4 (≈ 25.2 µM)	39.2 (≈ 79.6 µM)	5.95 (≈ 12.1 µM)	338 (≈ 685 µM)	–
6.565 (≈ 12.2 µM)	16.09 (≈ 29.9 µM)	O=c1cc(-c2ccccc2)oc2cc(OCCCCNc3nc4ccc(Br)cc4s3)cc(O)c12	12.4 (≈ 23.1 µM)	35.1 (≈ 65.3 µM)	6.56 (≈ 12.2 µM)	289 (≈ 538 µM)	–
9.836 (≈ 16.8 µM)	25.44 (≈ 43.5 µM)	O=c1cc(-c2ccccc2)oc2cc(OCCCCNc3nc4ccc(I)cc4s3)cc(O)c12	13.2 (≈ 22.5 µM)	56.4 (≈ 96.6 µM)	8.12 (≈ 13.9 µM)	298 (≈ 510 µM)	–
5.246 (≈ 11 µM)	14.74 (≈ 30.9 µM)	O=c1cc(-c2ccccc2)oc2cc(OCCCCNc3nc4ccc(F)cc4s3)cc(O)c12	13.4 (≈ 28 µM)	33.7 (≈ 70.8 µM)	5.03 (≈ 10.6 µM)	324 (≈ 680 µM)	–
8.355 (≈ 16.2 µM)	29.16 (≈ 56.6 µM)	CC(=O)Nc1ccc2nc(NCCCCOc3cc(O)c4c(=O)cc(-c5ccccc5)oc4c3)sc2c1	11.4 (≈ 22 µM)	51.3 (≈ 99.4 µM)	6.91 (≈ 13.4 µM)	291 (≈ 565 µM)	–
6.742 (≈ 13.4 µM)	21.66 (≈ 43.1 µM)	O=C(O)c1ccc2nc(NCCCCOc3cc(O)c4c(=O)cc(-c5ccccc5)oc4c3)sc2c1	12.1 (≈ 24 µM)	43.3 (≈ 86.3 µM)	8.42 (≈ 16.8 µM)	324 (≈ 645 µM)	–
7.026 (≈ 14 µM)	30.72 (≈ 61.4 µM)	CC(=O)c1ccc2nc(NCCCCOc3cc(O)c4c(=O)cc(-c5ccccc5)oc4c3)sc2c1	14.5 (≈ 29 µM)	34.3 (≈ 68.4 µM)	7.78 (≈ 15.6 µM)	311 (≈ 621 µM)	–
7.157 (≈ 13.9 µM)	32.23 (≈ 62.6 µM)	CCC(=O)c1ccc2nc(NCCCCOc3cc(O)c4c(=O)cc(-c5ccccc5)oc4c3)sc2c1	17.8 (≈ 34.7 µM)	35.6 (≈ 69.3 µM)	6.26 (≈ 12.2 µM)	296 (≈ 574 µM)	–
8.535 (≈ 16.1 µM)	38.98 (≈ 73.7 µM)	CCCC(=O)c1ccc2nc(NCCCCOc3cc(O)c4c(=O)cc(-c5ccccc5)oc4c3)sc2c1	17.8 (≈ 33.6 µM)	41.6 (≈ 78.7 µM)	7.17 (≈ 13.6 µM)	278 (≈ 525 µM)	–

Reference: ChEMBL document CHEMBL3632617, “Chrysin-benzothiazole conjugates as antioxidant and anticancer agents” (Bioorg Med Chem Lett, 2015)
